UCH37 inh: inhibitors of human UCH37 deubiquitinase, primary screen, biochemical, Ub-AMC cleavage, fluorescence; 0.33% of 330,000 active; AID 588478, 2011; purified proteasome/UCH37; inhibition, % (test concentration not listed); Ubiquitin carboxyl-terminal hydrolase isozyme L5 (Homo sapiens), Q9Y5K5;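 active = mean inhibition over replicate wells above about 20%, limit read from the data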;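 note: 0% = compound-free wells with enzyme and 100% = wells lacking proteasome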
Target sequence (Q9Y5K5 whole entry, looked up): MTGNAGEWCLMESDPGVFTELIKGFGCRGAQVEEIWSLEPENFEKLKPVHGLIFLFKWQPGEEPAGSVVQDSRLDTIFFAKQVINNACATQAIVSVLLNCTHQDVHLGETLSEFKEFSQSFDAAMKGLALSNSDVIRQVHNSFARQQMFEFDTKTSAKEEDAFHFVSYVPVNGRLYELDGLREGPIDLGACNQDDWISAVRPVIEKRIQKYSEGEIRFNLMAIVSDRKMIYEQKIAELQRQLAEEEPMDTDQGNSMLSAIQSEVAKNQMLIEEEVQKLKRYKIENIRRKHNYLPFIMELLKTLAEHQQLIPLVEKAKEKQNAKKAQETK
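Assay system: Proteasome-bound UCH37. Buffer or medium: pH 7.4 Tris-HCl (50 mM) with ovalbumin, ATP-MgCl2, DTT. Incubation: 30 min preincubation with enzyme, 25 min cleavage at room temperature. Measured by: fluorescence, ex 355 nm, em 460 nm. Read-out basis: percent inhibition. Control set: wells without proteasome as full block, compound-free enzyme plus substrate as uninhibited.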
Glyco luc inh: increase of ERlucT glycosylation luciferase signal, primary screen, N-linked glycosylation inhibitor project, D54 ERlucT cells, luminescence, set 2; 0.23% of 360,000 active; reporter increase, % at 12.5 µM; D54 ERlucT glycosylation luciferase reporter, 24 h; percent of 100 nM tunicamycin response;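 active = mean luciferase reporter signal, scaled so untreated is 0 and the glycosylation-blocking control 100, at or above a set limit in every replicate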;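 note: luciferase carries N-glycosylation sites so blocking glycosylation raises the light; 0% = median of neutral control wells and 100% = median of 100 nM tunicamycin wells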
aDG glyco act: activators of alpha-DG glycosylation, primary screen, uHTS, Pro5-aDG cells, AlphaScreen; activation, % at 10 µM; 0.22% of 360,000 active; alpha-DG glycosylation AlphaScreen (IIH6); 0% Pro5, 100% B10-LARGE cell signal;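 active = activation of at least 8% versus controls, or a plate z-score of at least 8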;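 note: Pro5 are CHO cells carrying HIG-tagged alpha-DG that lacks glycosylation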
MsrA inhibitor: bovine MsrA enzyme inhibitors, primary screen, biochemical, absorbance, HTS; inhibition, % at 15.5 µM; purified bovine MsrA, absorbance read-out; 0.75% of 360,000 active;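 note: 0% = vehicle wells with enzyme and 100% = reference inhibitor wells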
MsrA act: bovine MsrA enzyme activators, primary screen, biochemical, absorbance, HTS; purified bovine MsrA, absorbance read-out; activation, % at 10.6 µM; 0.3% of 360,000 active; AID 602163, 2012; in the data active = activation above about 7.5%;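 note: 0% = vehicle and 100% = reference activator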
Vif inh: HIV Vif self-association inhibitors, primary screen, imaging, HEK293T, single point; inhibition, % at 7.49 µM; 0.35% of 340,000 active; HEK293T cells, Vif self-association by quenched fluorescence, 24 h; in the data active = inhibition above about 50%, passing the limit was not always enough
MsrA conf: bovine MsrA inhibitors, retest, confirmation, biochemical, absorbance, HTS; shares compounds with MsrA inhibitor; purified bovine MsrA, absorbance read-out; inhibition, % at 15.5 µM; 41% of 2,300 active; AID 651822, 2012;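 note: coupled to thioredoxin reductase with NADPH and selenocystamine and DMSO as substrate; 0% = vehicle only and 100% = full effect of reference inhibitor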
Starred values were filed as active, the others as inactive; i = inactive; . = not tested or not shown. Shown are actives, neighbours in structure and some others; about 1.9% of the full set was active somewhere. Cut-off read from the data, not from the text of the source, unless noted: active = inhibition above about 4.5%; inactive = the rest.

SMILES	UCH37 inh	Glyco luc inh	aDG glyco act	MsrA inhibitor	MsrA act	Vif inh	MsrA conf
Cn1cccc1CC(=O)NN=Cc1ccc([N+](=O)[O-])cc1	9.3	.	.	.	.	.	.
O=C(Cc1ccccc1)NN=Cc1ccccn1	1.4	.	.	.	.	.	.
CCOCCCNC(=O)/C(C#N)=C/c1ccc(C)o1	7.2	0.0	0.0	7.0*	-4.5	18.1	3.5
O=C(N/N=C/c1ccc(N2CCOCC2)s1)c1ccc(NS(=O)(=O)c2cccs2)cc1	.	1.3	-0.1	4.7*	3.4	5.1	3.5
Cc1ccc(/C=C(\NC(=O)c2ccccc2)C(=O)N2CCCCC2)cc1	0.8	0.5	-0.1	-0.6	-4.6	7.1	.
CC(=NNS(=O)(=O)c1ccccc1)c1c[nH]c2ccccc12	2.6	.	.	.	.	.	.
CC(CC(=O)Nc1ccc2c(c1)OCCO2)=NNC(=O)c1ccccn1	-2.7	.	.	.	.	.	.
CCOC(=O)c1c(N)c2cc([N+](=O)[O-])ccc2n1C	0.7	-0.3	0.0	1.3	-1.8	3.2	.
Cc1ccccc1OCC(=O)O/N=C(\N)Cc1ccc(Cl)cc1	.	2.0	0.0	-1.1	0.2	-2.8	.
Cc1c(O)c(CN2CCCC2)cc2c3c(c(=O)oc12)CCC3	i	-0.3	-0.1	1.7	-4.2	-1.4	.
CC(=O)Nc1ccc(C=NNc2ccc(S(=O)(=O)Nc3ccccc3C(=O)O)cc2[N+](=O)[O-])cc1	18.4	1.4	-0.1	6.0*	-7.5	2.6	4.9*
O=C(Nc1cccc(C(=O)O)c1)/C(=C\c1ccc2c(c1)OCO2)NC(=O)c1ccco1	10.8	0.6	-0.2	2.9	-5.9	-14.6	.
CC1=Nc2cc([N+](=O)[O-])ccc2NC(C)(C)C1	7.4	1.1	-0.2	1.3	-3.6	-3.3	.
CC1S/C(=N/N=C/c2cccs2)NC1=O (configuration not stated)	.	1.4	-0.1	5.0*	-5.0	-2.4	4.4
Cc1cccc(C=Nn2c(C3CCCCC3)n[nH]c2=S)c1	0.7	.	.	.	.	.	.
CC(Sc1ncc(C(F)(F)F)cc1Cl)C(=O)NC(N)=O (configuration not stated)	0.2	3.5	0.2	19.2*	-3.5	4.1	14.9*
O=C(CNC(=O)/C(=C\c1ccccc1)NC(=O)c1ccc(Br)cc1)OCc1ccccc1	0.6	-1.9	0.2	-0.2	2.2	11.4	.
O=C1c2ccccc2C(=O)C1c1ccc(O)cc1	-22.9	0.5	-0.1	4.9*	-4.7	-9.9	2.5
O=C(NN=Cc1ccccn1)c1cccc(S(=O)(=O)N2CCCC2)c1	2.3	.	.	.	.	.	.
Cc1c(C(=O)N/N=C/c2cccs2)nc2ccccn12	.	-2.9	-0.1	6.6*	-0.9	5.2	6.4*
COc1ccc(/C=C\C(=O)c2c(O)ccc3c(C)cc(=O)oc23)cc1OC	4.8	1.4	0.1	5.2*	-3.5	-7.3	4.3
CCNC(=S)N/N=C/c1cccs1	.	-2.0	0.2	5.5*	-3.7	.	2.7
COc1cc(/C=N/NC(=O)c2ccc(C)nc2)cc([N+](=O)[O-])c1O	.	-0.7	-0.1	5.3*	-9.1	24.2	3.9
Cn1ccc(C(=O)N/N=C/c2c[nH]c3ccccc23)n1	.	1.3	0.0	5.7*	-14.1	-4.1	3.1
COCCCNC(=O)CC(=O)NN=Cc1ccc(SC)cc1	1.2	.	.	.	.	.	.
SMILES	UCH37 inh	Glyco luc inh	aDG glyco act	MsrA inhibitor	MsrA act	Vif inh	MsrA conf
COc1cc(C(=O)NN=Cc2cccc(Oc3ccccc3)c2)ccc1O	1.5	.	.	.	.	.	.
COc1cc(/C=N/NC(=O)c2ccc3c(c2)OCCO3)cc(Cl)c1O	.	1.6	-0.1	6.0*	-9.5	-1.2	5.0*
Nc1n[nH]c(N)c1N=Nc1ccccc1	13.8	0.7	-0.1	5.0*	-5.1	2.2	3.9
O=S(=O)(Nc1ccc2cn[nH]c2c1)c1cc(Br)ccc1Br	-1.2	2.0	-0.1	6.2*	-3.4	2.7	3.4
COCCn1c(SCC(=O)Nc2ccc3c(c2)OCCO3)nc2c(c1=O)SC(C)C2 (configuration not stated)	12.7	7.3	0.2	5.2*	-10.5	-4.7	2.0
O=C(O)c1ccc2c(=O)n3c(nc2c1)/C(=C/c1ccc(F)cc1)CC3	-11.5	0.4	0.0	5.5*	-1.6	.	4.4
COC(=O)C(=NNc1ccc(C)cc1)N1CCCc2ccccc21	1.9	.	.	.	.	.	.
CCNC(=S)NN=Cc1cccc(C)c1	4.5	.	.	.	.	.	.
Cc1ccc(C(=O)ON=C(N)c2ccc(C(F)(F)F)cn2)cc1	2.3	.	.	.	.	.	.
COC(=O)c1c(C)c2c(C)cc3ccccn3c-2c1C(=O)OC	3.4	2.6	0.3	4.7*	-2.1	.	3.2
Nc1nnn(CC(=O)NN=Cc2cn[nH]c2-c2ccccc2)n1	2.3	.	.	.	.	.	.
COc1cc(/C=N/NC(=O)C(N)=O)cc(OC)c1O	.	-1.1	0.1	4.8*	-9.0	-10.9	3.6
CC1(c2nnc(Cc3ccccc3)o2)CC(c2c(Cl)cccc2Cl)=NO1 (configuration not stated)	5.1	-2.1	0.1	0.2	-0.7	.	.
COc1cccc(C=Nn2c(C3CCCCC3)n[nH]c2=S)c1	3.7	.	.	.	.	.	.
Cc1ccc(C=NNC(=O)c2ccc3c(c2)OCO3)o1	7.0	.	.	.	.	.	.
Cc1cc(C)n(C(=O)c2ccc(C)o2)n1	0.8	2.6	-0.2	-1.1	-8.5	14.2	.
O=[N+]([O-])c1cc(S(=O)(=O)Nc2ccccc2)ccc1Nc1ccccc1	3.8	-0.4	-0.3	5.7*	-4.8	-7.4	3.8
COCCNC(=O)/C(C#N)=C/c1ccc(SC)cc1	2.1	2.8	0.2	4.7*	-3.2	10.6	3.8
CC(ON=Cc1ccc(OC(F)F)cc1)C(=O)Nc1cccc(S(=O)(=O)N2CCOCC2)c1 (configuration not stated)	4.6	.	.	.	.	.	.
Cc1c(OCc2ccc(C(=O)O)o2)ccc2c3c(c(=O)oc12)CCC3	-130.1	-4.5	-0.2	4.8*	-3.2	-7.1	0.4
COC(=O)CCC(=O)Nc1ccc(N=Nc2ccccc2)cc1	9.2	-3.6	-0.1	3.8	-10.4	12.0	.
Cc1cc(=O)oc2c1ccc1oc(C(=NO)c3ccccc3)c(C)c12	-2.8	.	.	.	.	.	.
COc1cc(/C=N/Nc2cc(C)nc(N)n2)ccc1O	.	-4.3	0.0	6.8*	0.1	-2.6	5.2*
Cc1ccc(/C=N/Nc2nncc(-c3ccccc3)n2)o1	.	4.9	0.5	5.8*	-18.5	1.7	5.4*
O=C(NN=Cc1ccccn1)c1ccc(Cl)cc1	3.1	.	.	.	.	.	.
C/C(=N\NC(=O)c1cccnc1)c1cc2ccccc2o1	.	0.6	-0.2	6.7*	-2.7	.	6.0*
